KCNK9 inh = KCNK9 potassium channel inhibitors, primary screen, HEK293 cells, thallium flux; FluxOR thallium flux fluorescence; active compounds read low; B-score at 10 µM; AID 488922, 2010; hit rate 1.2% among 310,000;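 active = ratio B-score over 3 SD below the library mean, with starting fluorescence within 5 SD of its mean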;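 note: negative B-score means less thallium flux so channel inhibition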
Target sequence (Q9NPC2 whole entry, looked up): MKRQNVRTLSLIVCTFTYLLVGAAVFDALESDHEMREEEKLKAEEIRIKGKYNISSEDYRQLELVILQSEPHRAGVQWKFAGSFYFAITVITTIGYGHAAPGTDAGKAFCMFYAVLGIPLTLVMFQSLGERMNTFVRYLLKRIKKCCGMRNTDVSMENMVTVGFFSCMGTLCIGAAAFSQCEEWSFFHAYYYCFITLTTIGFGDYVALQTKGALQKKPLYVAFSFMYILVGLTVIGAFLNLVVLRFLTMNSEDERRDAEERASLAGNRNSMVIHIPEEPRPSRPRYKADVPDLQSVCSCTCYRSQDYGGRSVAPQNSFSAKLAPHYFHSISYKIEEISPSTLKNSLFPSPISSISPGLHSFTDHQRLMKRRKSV
KCNK3 inh = human KCNK3 channel inhibitors, primary screen, CHO cells, FluxOR thallium flux, B-score | FluxOR fluorescence; active compounds read low | B-score at 10 µM | hit rate 0.84% among 340,000;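 active = B-score under library mean minus 4 SD, starting fluorescence ratio at most library mean plus 5 SD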;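 note: more negative B-score means stronger inhibition of thallium flux through KCNK3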
KCNQ1 block = inhibitors of human KCNQ1 channel, primary screen, cell-based, thallium flux, high-throughput | CHO-K1 KCNQ1, FluxOR thallium flux fluorescence; active compounds read high | hit rate 1.3% among 310,000 | B-score at 10 µM | AID 2642, 2010 | Potassium voltage-gated channel subfamily KQT member 1 (Homo sapiens), P51787;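 active = compounds whose thallium flux B-score, printed positive for inhibition, exceeds three library SD while starting fluorescence stays within three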;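 note: channel opened by potassium depolarization with thallium stimulus after 20 min compound exposure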
hERG rescue = hERG rescue from dofetilide block, primary screen, cell-based, CHO-hERG, FluxOR thallium flux, dofetilide IC70. Voltage-gated inwardly rectifying potassium channel KCNH2 (Homo sapiens), Q12809. dofetilide IC70 present. activation (rescue from dofetilide block), less the hit threshold, % at 10 µM. hit rate 0.51% among 310,000;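 active = activation above the mean of controls blocked by dofetilide plus 5 SD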;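 note: thallium influx through hERG after potassium depolarization seen as dye fluorescence rise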
KCNQ1 act = potentiators or activators of KCNQ1 channel, primary screen, cell-based, thallium flux, high-throughput; CHO-K1 KCNQ1, thallium flux FluxOR fluorescence; active compounds read high; Potassium voltage-gated channel subfamily KQT member 1 (Homo sapiens), P51787; B-score at 10 µM; AID 2648, 2010; hit rate 0.35% among 310,000;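 active = fluorescence ratio B-score, a plate-corrected score, at least three library SD, with initial intensity B-score within 5 SD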
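Medium – assay buffer, equal DMSO in all wells · Material – CHO-K1 cell line with stable KCNQ1 potassium channel expression · Signal – kinetic FluxOR thallium fluorescence, 10-s 1-Hz baseline, 110-s post-stimulus read · Compound – single concentration per compound, DMSO matched to controls · Schedule – 37 °C overnight plating, 90-min dark dye load, 20-min compound pretreatment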
An asterisk follows results filed as active. Hits are enriched below; roughly 3.1% of the tested compounds scored in any of these assays.

Results for CC[n+]1c(C)sc2cc(C)ccc21 ?
KCNK9 inh: inactive; KCNK3 inh: inactive; KCNQ1 block: inactive; hERG rescue: -5; KCNQ1 act: inactive

Results for CC(NC(=O)c1ccc(Br)s1)c1ccncc1 (stereo not drawn) ?
KCNK9 inh: inactive; KCNK3 inh: inactive; KCNQ1 block: inactive; hERG rescue: -15; KCNQ1 act: inactive

What do the screens show for `CCOC(=O)c1c(NC(=O)COC(=O)CNC(=O)c2ccco2)sc(C(C)=O)c1C`?
KCNK9 inh: inactive; KCNK3 inh: inactive; KCNQ1 block: inactive; hERG rescue: -9; KCNQ1 act: inactive

What do the screens show for `CC1(C)CC(=O)C2=C(C1)OC1=C(C(=O)CC(C)(C)C1)C2c1ccc(O)c([N+](=O)[O-])c1`?
KCNK9 inh: inactive; KCNK3 inh: inactive; KCNQ1 block: inactive; hERG rescue: -7; KCNQ1 act: inactive

Results for CC(C)N(Cc1ccccc1)C(=S)Nc1ccc(F)cc1 ?
KCNK9 inh: inactive; KCNK3 inh: inactive; KCNQ1 block: inactive; hERG rescue: 14*; KCNQ1 act: inactive

Results for COc1c(CC=C(C)C)cc(C2CC(=O)c3c(O)cc(O)cc3O2)cc1CC=C(C)C (stereo not drawn) ?
KCNK9 inh: inactive; KCNK3 inh: inactive; KCNQ1 block: 8*; hERG rescue: -13; KCNQ1 act: inactive

What do the screens show for `CCOc1cc(CNCCCN2CCOCC2)ccc1OCC(=O)NC(C)(C)C`?
KCNK9 inh: inactive; KCNK3 inh: inactive; KCNQ1 block: inactive; hERG rescue: -6; KCNQ1 act: 9*

Results for NC(=NCCc1ccccc1)c1cccc([N+](=O)[O-])c1 ?
KCNK9 inh: inactive; KCNK3 inh: inactive; KCNQ1 block: 7*; hERG rescue: -7; KCNQ1 act: inactive

Results for CCOc1ccccc1NC(=O)c1ccc(NC(=O)c2ccco2)cc1 ?
KCNK9 inh: -6.6*; KCNK3 inh: inactive; KCNQ1 block: inactive; hERG rescue: -8; KCNQ1 act: inactive

Results for S=c1nc(Cc2ccccc2)[nH]c2ccccc12 ?
KCNK9 inh: inactive; KCNK3 inh: inactive; KCNQ1 block: inactive; hERG rescue: 44*; KCNQ1 act: 48*

How did Cc1c(O)cc2c(c1O)C(=O)CC(c1ccc(O)cc1)O2 (stereo not drawn) do in these assays?
KCNK9 inh: inactive; KCNK3 inh: inactive; KCNQ1 block: inactive; hERG rescue: -7; KCNQ1 act: inactive

How did Cc1ccc(NC(=O)c2c([N+](=O)[O-])c(C(C)(C)C)nn2C)cc1 do in these assays?
KCNK9 inh: inactive; KCNK3 inh: inactive; KCNQ1 block: inactive; hERG rescue: 24*; KCNQ1 act: inactive

How did O=C(CN1C(=O)CSc2ccc(S(=O)(=O)N3CCCCC3)cc21)NCc1ccccc1Cl do in these assays?
KCNK9 inh: inactive; KCNK3 inh: inactive; KCNQ1 block: inactive; hERG rescue: -7; KCNQ1 act: inactive

Results for Cc1noc(C)c1S(=O)(=O)N1CCCN(C(=O)/C=C/c2ccccc2F)CC1 ?
KCNK3 inh: inactive

Results for O=c1oc(CCO)cc2ccc(Br)cc12 ?
KCNK3 inh: inactive

What do the screens show for `Fc1ccc2nc(Nc3nc4c(F)cc(F)cc4s3)sc2c1`?
KCNK9 inh: inactive; KCNK3 inh: inactive; KCNQ1 block: inactive; hERG rescue: 5.0*; KCNQ1 act: inactive

Results for O=C(CN1CCN(c2ccccc2)CC1)N1N=CCC1c1ccccc1 (stereo not drawn) ?
KCNK9 inh: inactive; KCNK3 inh: inactive; KCNQ1 block: inactive; hERG rescue: -9; KCNQ1 act: inactive

How did C[C@H]1COC2=C1C(=O)C(=O)c1c2ccc2c1CCCC2(C)C do in these assays?
KCNK9 inh: inactive; KCNK3 inh: -8.7*; KCNQ1 block: inactive; hERG rescue: -18; KCNQ1 act: inactive

Results for COCC1CCCN(C(=O)c2ccc3oc(Cc4ccc(Cl)cc4)nc3c2)C1 (stereo not drawn) ?
KCNK9 inh: inactive; KCNK3 inh: inactive; KCNQ1 block: inactive; hERG rescue: -9; KCNQ1 act: inactive

Results for Cc1nc2ccc(NC(=O)c3ccc(Cl)c([N+](=O)[O-])c3)cc2s1 ?
KCNK9 inh: inactive; KCNK3 inh: inactive; KCNQ1 block: inactive; hERG rescue: -2; KCNQ1 act: inactive

How did Cc1nc(N2CCCCC2)c2c(-c3cccs3)csc2n1 do in these assays?
KCNK9 inh: -7.3*; KCNK3 inh: inactive; KCNQ1 block: inactive; hERG rescue: -22; KCNQ1 act: inactive

Results for O=C1C2C3c4ccccc4C(c4ccccc43)C2c2nc3ccccc3n21 (stereo not drawn) ?
KCNK9 inh: -7.7*; KCNK3 inh: inactive; KCNQ1 block: inactive; hERG rescue: -4; KCNQ1 act: inactive

Results for Cc1nn(CC(=O)Nc2sc3c(c2C#N)CCC(C(C)(C)C)C3)c(C)c1[N+](=O)[O-] (stereo not drawn) ?
KCNK9 inh: inactive; KCNK3 inh: inactive; KCNQ1 block: 8*; hERG rescue: -12; KCNQ1 act: inactive

Results for Cn1nc(C(C)(C)C)c([N+](=O)[O-])c1C(=O)Nc1ccccc1 ?
KCNK9 inh: inactive; KCNK3 inh: inactive; KCNQ1 block: inactive; hERG rescue: -10; KCNQ1 act: inactive

How did CC(C)c1cc(NCCN2CCOCC2)n2c(nc3ccccc32)c1C#N do in these assays?
KCNK3 inh: -9.2*

How did CCn1nnc2cc(C(=O)Nc3cc(S(C)(=O)=O)ccc3Cl)ccc21 do in these assays?
KCNK9 inh: inactive; KCNK3 inh: inactive; KCNQ1 block: inactive; hERG rescue: -13; KCNQ1 act: 10*

What do the screens show for `CCOc1ccc(N2CC(C(=O)Nc3nnc(Cc4ccccc4)s3)CC2=O)cc1` (stereo not drawn)?
KCNK9 inh: inactive; KCNK3 inh: inactive; KCNQ1 block: inactive; hERG rescue: -6; KCNQ1 act: inactive

How did COP(=O)(OC)C(Nc1ccc(C)cc1)c1ccc(Br)cc1 (stereo not drawn) do in these assays?
KCNK3 inh: inactive

Results for Cc1ccc2c(=O)c(C(=O)NCc3cccs3)c[nH]c2c1 ?
KCNK9 inh: inactive; KCNK3 inh: inactive; KCNQ1 block: inactive; hERG rescue: 4.8*; KCNQ1 act: inactive

Assay outcomes from PubChem.
